In ChEMBL document CHEMBL1129494, “Structure-based design of lipophilic quinazoline inhibitors of thymidylate synthase” (J Med Chem, 1996):

Legend:
GC3/MTK- [1] = assay: Inhibition of GC3/M TK- (human adenocarcinoma) cell growth in vitro; Insoluble.; assay type: functional, cell-based
Procedure, shortened: (§1)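 Thymidine kinase-deficient human adenocarcinoma GC3/M TK- cells seeded at 10 000 cells/well in RPMI-1640 with 10% fetal calf serum and 0.5% DMSO. Compound given as nine 2-fold serial dilutions over a 5 day incubation, then 4 h MTT and spectrophotometric formazan read after DMSO dissolution. IC50 from semilog plots of the mean of four growth assessments relative to control cultures.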

[2] = biological target: Thymidylate synthase (Escherichia coli) (UniProt C3SWJ7)
[3] = biological target: Thymidylate synthase (Homo sapiens) (UniProt P04818)
L1210 [4] = assay: Activity for growth inhibition in tissue culture of murine (L1210); Insoluble; assay type: functional, cell-based, Mus musculus
Procedure, shortened: (§2)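 Murine L1210 leukemia cells seeded at 1000 cells/well in RPMI-1640 containing 5% fetal calf serum and 0.5% DMSO, exposed to nine 2-fold serial dilutions for 3 days. Growth was read by MTT (4 h), with formazan dissolved in DMSO and measured spectrophotometrically. IC50 comes from semilog concentration plots of the mean of four assessments per dilution versus control growth.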

[5] = biological target: Thymidylate synthase (Escherichia coli) (UniProt C3SWJ7); remark: listed apart in the source
[6] = biological target: Thymidylate synthase (Homo sapiens) (UniProt P04818); remark: listed apart in the source
CCRF-CEM [7] = assay: Activity for growth inhibition in tissue culture of human leukemias (CCRF-CEM); Insoluble.; assay type: functional, cell-based
Procedure, shortened: (§3)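 MTT colorimetric growth assay (modified Mosmann) in CCRF-CEM human leukemia cells seeded at 10 000 cells/well in RPMI-1640 with 5% fetal calf serum and 0.5% DMSO. Nine 2-fold serial dilutions of compound, 5 day incubation, then 4 h MTT and formazan dissolved in DMSO for spectrophotometric reading. IC50 taken from semilog plots of the mean of four growth assessments per dilution relative to control cultures.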

L1210 [8] = assay: Inhibition of murine L1210 cell line tissue culture growth; assay type: functional, cell-based; conditions: Mus musculus; procedure, shortened: as §2
GC3/MTK- [9] = assay: (§4) Inhibitory activity of compound against growth of thymidine kinase-deficient human adenocarcinoma cell line (GC3/M TK-) in tissue culture; assay type: functional
Procedure, shortened: (§5)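 MTT colorimetric growth assay in the thymidine kinase-deficient human adenocarcinoma line. Seeded at 10 000 cells/well in RPMI-1640 with 10% fetal calf serum and 0.5% DMSO. Nine 2-fold serial dilutions of compound, 5 day incubation, then 4 h MTT. Formazan dissolved in DMSO and read spectrophotometrically. IC50 taken from semilog plots of the mean of four growth assessments per dilution, relative to control cultures.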

GC3/MTK- [10] = assay: Inhibition of GC3/M TK- (human adenocarcinoma) cell growth in vitro.; assay type: functional, cell-based; procedure, shortened: as §1
CCRF-CEM [11] = assay: (§6) Inhibition of CCRF-CEM (human leukemia) cell growth in vitro.; assay type: functional, cell-based; procedure, shortened: as §3
CCRF-CEM [12] = assay: Inhibitory activity of compound against growth of human leukemias (CCRF-CEM) cell line in tissue culture; assay type: functional
Procedure, shortened: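 CCRF-CEM human leukemia cells seeded at 10 000 cells/well in RPMI-1640 with 5% fetal calf serum and 0.5% DMSO. Exposed to nine 2-fold serial dilutions for 5 days, followed by 4 h with MTT. Formazan dissolved in DMSO and measured spectrophotometrically. IC50 read from semilog plots of the mean of four growth assessments per dilution versus control growth.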

CCRF-CEM [13] = assay: as §6; assay type: functional; design: concentration or dose not given beside the values; procedure, shortened: as §3
GC3/MTK- [14] = assay: as §4; assay type: functional; design: concentration or dose not given beside the values; procedure, shortened: as §5
CCRF-CEM [15] = assay: Activity for growth inhibition in tissue culture of human leukemias (CCRF-CEM). value in parenthesis indicates % inhibition; assay type: functional, cell-based
L1210 [16] = assay: Inhibition of L1210 (murine leukemia) cell growth in vitro.; assay type: functional, Mus musculus; design: concentration or dose not given beside the values; procedure, shortened: as §2
CCRF-CEM [17] = assay: Inhibitory activity of compound against growth of human leukemias (CCRF-CEM) cell lne in tissue culture; assay type: functional; procedure, shortened: as §3
GC3/MTK- [18] = assay: Activity for growth inhibition in tissue culture of thymidine kinase-deficient human adenocarcinoma cell line (GC3/M TK-)value in parenthesis indicates % inhibition; assay type: functional, cell-based

Chain of Thymidylate synthase (Homo sapiens) (P04818 2-313 limits assumed): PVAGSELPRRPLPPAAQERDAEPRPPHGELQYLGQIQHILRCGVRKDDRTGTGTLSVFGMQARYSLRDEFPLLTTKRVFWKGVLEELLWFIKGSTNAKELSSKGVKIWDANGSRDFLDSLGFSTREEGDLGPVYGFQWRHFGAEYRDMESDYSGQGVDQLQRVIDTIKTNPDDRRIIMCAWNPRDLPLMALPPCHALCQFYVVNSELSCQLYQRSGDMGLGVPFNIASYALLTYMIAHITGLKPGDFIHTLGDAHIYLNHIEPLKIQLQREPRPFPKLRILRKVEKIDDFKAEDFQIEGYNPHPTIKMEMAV
Chain of Thymidylate synthase (Escherichia coli) (C3SWJ7 1-264): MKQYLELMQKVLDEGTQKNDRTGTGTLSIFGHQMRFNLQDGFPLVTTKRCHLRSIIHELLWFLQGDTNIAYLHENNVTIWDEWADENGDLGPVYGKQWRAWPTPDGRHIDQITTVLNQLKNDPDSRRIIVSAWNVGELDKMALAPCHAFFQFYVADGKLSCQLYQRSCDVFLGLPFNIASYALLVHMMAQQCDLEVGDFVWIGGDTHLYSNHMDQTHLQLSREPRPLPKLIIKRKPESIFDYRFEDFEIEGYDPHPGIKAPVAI

Row | SMILES | IC50 (GC3/MTK- [1]) | Kis [2] [µM] | Kii [3] [µM] | IC50 (L1210 [4]) | Kii [5] [µM] | Kis [6] [µM] | IC50 (CCRF-CEM [7]) | IC50 (L1210 [8]) [µM] | Inhibition (GC3/MTK- [9]) [%] | IC50 (GC3/MTK- [10]) [µM] | IC50 (CCRF-CEM [11]) [µM] | Inhibition (CCRF-CEM [12]) [%] | Inhibition (CCRF-CEM [13]) [%] | Inhibition (GC3/MTK- [14]) [%] | IC50 (CCRF-CEM [15]) [µM] | Inhibition (L1210 [16]) [%] | Inhibition (CCRF-CEM [17]) [%] | IC50 (GC3/MTK- [18]) [µM]
1 | C#CCN(Cc1ccc2nc(C)nc(O)c2c1)c1ccc(S(N)(=O)=O)c(C(F)(F)F)c1 | Insoluble | 0.024 | 0.07 | Insoluble | 0.061 | 0.036 | Insoluble | – | – | – | – | – | – | – | – | – | – | –
2 | C#CCN(Cc1ccc2nc(C)nc(O)c2c1)c1ccc(C#N)c(Cl)c1 | – | 0.035 | 0.079 | – | 0.1 | 0.037 | – | 4.5 | 25 | 6.7 | > 6.7 | 10 | – | – | – | – | – | –
3 | CCN(Cc1ccc2nc(C)nc(O)c2c1)c1ccc(C(=O)C(F)(F)F)cc1 | – | 0.18 | 0.49 | – | 1 | 0.13 | – | 3.4 | – | > 4 | > 4 | – | 10 | 10 | – | – | – | –
4 | C#CCN(Cc1ccc2nc(C)nc(O)c2c1)c1cccc(C#C)c1 | – | 0.86 | 0.68 | – | 2.7 | 0.41 | – | > 2.4 | – | – | – | – | 15 | – | > 2.4 | 5 | – | –
5 | C#CCN(Cc1ccc2nc(C)nc(O)c2c1)c1ccc(C(=O)c2ccccc2)cc1 | – | 0.094 | 0.16 | – | 0.47 | 0.11 | – | 7.7 | – | 6.2 | > 7.7 | – | 40 | – | – | – | – | –
6 | C#CCN(Cc1ccc2nc(C)nc(O)c2c1)c1ccccc1 | – | – | – | – | – | – | – | > 6.5 | 24 | > 10.7 | > 10.7 | – | – | – | – | 35 | 29 | –
7 | Cc1nc(O)c2cc(CN(C)c3ccc(Cc4ccccc4)cc3)ccc2n1 | – | > 1 | > 1 | – | > 1 | > 1 | – | 2.8 | – | – | 3.4 | – | – | – | – | – | – | > 5
8 | C#CCN(Cc1ccc2nc(C)nc(O)c2c1)c1cccc(CC)c1 | – | 5 | 3.8 | – | 24 | 2.7 | – | > 5 | 20 | – | – | – | 26 | – | > 5 | 25 | – | > 5
9 | C#CCN(Cc1ccc2nc(C)nc(O)c2c1)c1ccc(S(=O)(=O)N2CCOCC2)cc1 | – | 0.039 | 0.091 | – | 0.15 | 0.045 | – | 3.1 | – | 5.2 | 4.5 | – | – | – | – | – | – | –
10 | C#CCN(Cc1ccc2nc(C)nc(O)c2c1)c1cccc(C)c1 | – | 3.4 | 3.4 | – | 16 | 1.4 | – | > 5 | 34 | – | > 5 | – | – | – | – | 30 | 20 | > 5
11 | C#CCN(Cc1ccc2nc(C)nc(O)c2c1)c1ccc(S(=O)(=O)C(F)(F)F)cc1 | – | 0.042 | 0.028 | – | 0.064 | 0.021 | – | > 2.75 | – | – | – | – | – | – | > 2.75 | 45 | – | > 2.75
12 | C#CCN(Cc1ccc2nc(C)nc(O)c2c1)c1cccc(I)c1 | – | 0.33 | 0.44 | – | 1.4 | 0.16 | – | > 5.3 | – | > 5.3 | – | – | 10 | 35 | > 5.3 | – | – | –
13 | C#CCN(Cc1ccc2nc(C)nc(O)c2c1)c1ccc(S(=O)(=O)N2CCNCC2)cc1 | – | 0.1 | 0.071 | – | 0.28 | 0.063 | – | > 50 | – | – | 48 | – | – | 47 | – | 47 | – | > 50
14 | Cc1nc(O)c2cc(CNc3ccc(S(=O)(=O)c4ccccc4)cc3)ccc2n1 | – | 2 | 2.2 | – | 17 | 1 | – | > 14.7 | – | > 14.7 | > 14.7 | – | 33 | 10 | – | 40 | – | –
15 | C#CCN(Cc1ccc2nc(C)nc(O)c2c1)c1cccc(Br)c1 | – | 0.92 | 0.84 | – | 3.3 | 0.65 | – | 1.8 | – | 5.3 | > 5.7 | – | 20 | – | – | – | – | –
